In ChEMBL document CHEMBL2331506, “Design, synthesis, antiviral and cytostatic evaluation of novel isoxazolidine nucleotide analogues with a carbamoyl linker” (Bioorg Med Chem, 2013) one finds inhibition and Activity data, which are given here for 3 compounds.

The source made the active and inactive calls. The rule behind the calls is not given here.

For data set [1], the system named is Vesicular stomatitis virus. As to the kind of experiment: Antiviral activity against Vesicular stomatitis virus infected in human HeLa cells assessed as reduction of virus-induced cytopathogenicity at 250 uM. The class given is functional, organism-based. A digest of the protocol:
(§1)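 Confluent cell monolayers were infected with 100 CCID50 of virus while exposed to varying compound concentrations. Cytopathicity was scored once it was complete in untreated infected controls. EC50 was taken as the concentration that reduced virus-induced cytopathogenicity by 50%.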

Data set [2] deals with Vero. The data set can be described thus: Cytotoxicity against african green monkey Vero cells assessed as alteration of cell morphology up to 100 uM by microscopic analysis. Particulars: chlorocebus sabaeus. The class given is cell-based. A digest of the protocol: (§2)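 Uninfected host-cell cultures were exposed to compound and examined by microscopy. Cytotoxicity was expressed as the minimum cytotoxic concentration (MCC) causing a microscopically detectable alteration of normal cell morphology.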

Data set [3] is described as follows: Cytotoxicity against cat CRFK cells assessed as alteration of cell morphology up to 100 uM by microscopic analysis. The class given is cell-based, Felis catus. Summed up: as §2
The subject of data set [4] is HeLa. As to the kind of experiment: Cytotoxicity against human HeLa cells assessed as alteration of cell morphology up to 100 uM by microscopic analysis. In kind it is cell-based. Summed up: as §2
Data set [5] deals with Human immunodeficiency virus 2. As to the kind of experiment: Antiviral activity against Human immunodeficiency virus 2 ROD infected in human CEM cells assessed as reduction of virus-induced giant cell formation at 250 uM after 4 to 5 days. The class given is functional, organism-based. To be noted: CCRF-CEM. A digest of the protocol:
(§3)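 CEM cells at 3 × 10^5 cells/mL were infected with HIV at 100 CCID50 per mL in the presence of compound dilutions. They were held 4–5 days at 37 °C in humidified CO2. Syncytium (giant cell) formation was scored microscopically, and EC50 was taken as the concentration inhibiting giant cell formation by 50%.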

Data set [6] deals with Mammalian orthoreovirus 1. The data set can be described thus: Antiviral activity against Reovirus 1 infected in african green monkey Vero cells assessed as reduction of virus-induced cytopathogenicity at 250 uM. The class given is functional, organism-based. Summed up: (§4)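 Confluent monolayers (HEL fibroblasts, Vero, or HeLa cells as listed) were infected with 100 CCID50 of virus in the presence of varying compound concentrations. Virus-induced cytopathicity or plaque formation was scored once cytopathicity was complete in untreated infected controls. EC50 was taken as the concentration reducing cytopathogenicity or plaque formation by 50%.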
Background: Damage to the host cells serves as the signal in cytopathic effect assays.

Data set [7] deals with Human alphaherpesvirus 1. The data set can be described thus: Antiviral activity against Herpes simplex virus 1 KOS infected in human HEL cells assessed as reduction of virus-induced cytopathogenicity at 250 uM. In kind it is functional, organism-based. Summed up: as §4
Data set [8] relates to MDCK. As to the kind of experiment: Cytotoxicity against dog MDCK cells assessed as alteration of cell morphology up to 100 uM by microscopic analysis. The class given is cell-based, Canis lupus familiaris. Summed up:
as §2

Data set [9] deals with Influenza A virus. The data set can be described thus: Antiviral activity against Influenza A virus H3N2 infected in dog MDCK cells assessed as reduction of virus-induced cytopathogenicity at 250 uM. The class given is functional, organism-based. A digest of the protocol:
as §1

The subject of data set [10] is Vesicular stomatitis virus. The data set can be described thus: Antiviral activity against Vesicular stomatitis virus infected in human HEL cells assessed as reduction of virus-induced cytopathogenicity at 250 uM. The class given is functional, organism-based. A digest of the protocol:
as §1

For data set [11], the system named is HEL. The data set can be described thus: Cytotoxicity against human HEL cells assessed as alteration of cell morphology up to 100 uM by microscopic analysis. In kind it is cell-based. A digest of the protocol:
as §2

Data set [12] concerns Human alphaherpesvirus 2. The data set can be described thus: Antiviral activity against Herpes simplex virus 2 G infected in human HEL cells assessed as reduction of virus-induced cytopathogenicity at 250 uM. The class given is functional, organism-based. To be noted: strain G. A digest of the protocol: as §4
In data set [13] the test system is Sindbis virus. As to the kind of experiment: Antiviral activity against Sindbis virus infected in african green monkey Vero cells assessed as reduction of virus-induced cytopathogenicity at 250 uM. In kind it is functional, organism-based. A digest of the protocol:
as §4

Data set [14] deals with Human respirovirus 3. The data set can be described thus: Antiviral activity against Parainfluenza virus 3 infected in african green monkey Vero cells assessed as reduction of virus-induced cytopathogenicity at 250 uM. The class given is functional, organism-based. A digest of the protocol:
as §4

Data set [15] concerns Punta Toro virus. As to the kind of experiment: Antiviral activity against Punta Toro virus infected in african green monkey Vero cells assessed as reduction of virus-induced cytopathogenicity at 250 uM. In kind it is functional, organism-based. Summed up:
as §4

The subject of data set [16] is Respiratory syncytial virus. The data set can be described thus: Antiviral activity against Respiratory syncytial virus long infected in human HeLa cells assessed as reduction of virus-induced cytopathogenicity at 250 uM. The class given is functional, organism-based. A digest of the protocol: as §4
For data set [17], the system named is Felid alphaherpesvirus 1. As to the kind of experiment: Antiviral activity against Feline herpes virus infected in cat CRFK cells assessed as reduction of virus-induced cytopathogenicity at 250 uM. The class given is functional, organism-based.
For data set [18], the system named is Influenza A virus. As to the kind of experiment: Antiviral activity against Influenza A virus H1N1 infected in dog MDCK cells assessed as reduction of virus-induced cytopathogenicity at 250 uM. The class given is functional, organism-based. A digest of the protocol:
as §1

The subject of data set [19] is Human alphaherpesvirus 1. The data set can be described thus: Antiviral activity against thymidine kinase-deficient, ACV-resistant Herpes simplex virus 1 KOS infected in human HEL cells assessed as reduction of virus-induced cytopathogenicity at 250 uM. The class given is functional, organism-based. A digest of the protocol:
as §1

The subject of data set [20] is Human immunodeficiency virus 1. As to the kind of experiment: Antiviral activity against Human immunodeficiency virus 1 3B infected in human CEM cells assessed as reduction of virus-induced giant cell formation at 250 uM after 4 to 5 days. The class given is functional, organism-based. To be noted: CCRF-CEM. A digest of the protocol: as §3
The subject of data set [21] is Influenza B virus. As to the kind of experiment: Antiviral activity against Influenza B virus infected in dog MDCK cells assessed as reduction of virus-induced cytopathogenicity at 250 uM. The class given is functional, organism-based. Summed up: as §1
Data set [22] deals with Coxsackievirus B4. The data set can be described thus: Antiviral activity against Coxsackievirus B4 infected in african green monkey Vero cells assessed as reduction of virus-induced cytopathogenicity at 250 uM. In kind it is functional, organism-based. A digest of the protocol:
as §4

In data set [23] the test system is Feline coronavirus. The data set can be described thus: Antiviral activity against Feline coronavirus infected in cat CRFK cells assessed as reduction of virus-induced cytopathogenicity at 250 uM. In kind it is functional, organism-based.

Consider `CCOP(=O)(OCC)[C@H]1C[C@H](C(=O)Nc2ccccc2C(C)=O)ON1C` (mixture of isomers), for which the inhibition entry in [1], in data set [5], in [6], in data set [7], in data set [9] and in data set [10] was “inactive” each time. The inhibition result in data set [12], in [13], in data set [14], in [15], in data set [16] and in data set [17] was “inactive” each time. Also, the inhibition result in data set [18], in [19], in data set [20], in data set [21], in [22] and in [23] was “inactive” in each case. In addition, the Activity entry in [2], in data set [3], in [4], in data set [8] and in [11] was “Non-toxic” in each case.

In the case of `CCOP(=O)(OCC)[C@@H]1C[C@H](C(=O)Nc2ccc(F)cc2)ON1C` (mixture of isomers), the inhibition entry in data set [1], in [5], in data set [6], in [7], in [9] and in [10] was “inactive” in each case. Besides, the inhibition result in [12], in data set [13], in data set [14], in data set [15], in [16] and in data set [17] was “inactive” throughout. Also, the inhibition entry in data set [18], in data set [19], in data set [20], in data set [21], in data set [22] and in [23] was “inactive” each time. The Activity result in [2], in data set [3], in [4], in data set [8] and in data set [11] was “Non-toxic” throughout.

Take `CCOP(=O)(OCC)[C@H]1C[C@H](C(=O)Nc2ccc(OC)c(OC)c2)ON1C` (mixture of isomers): the inhibition result in data set [1], in data set [5], in data set [6], in data set [7], in data set [9] and in data set [10] was “inactive” throughout. The inhibition entry in data set [12], in data set [13], in data set [14], in data set [15], in data set [16] and in data set [17] was “inactive” each time. For the same compound, the inhibition result in data set [18], in data set [19], in data set [20], in [21], in data set [22] and in data set [23] was “inactive” each time. Also, the Activity entry in [2], in data set [3], in [4], in data set [8] and in data set [11] was “Non-toxic” throughout.
